The record followed here is article PMC7826400 (Proceedings of the National Academy of Sciences of the …, 2021).

Read-outs that look alike come from different tables or passages of the source.

For assay [1], the target named is T1, MdIPMS1 (Malus domestica, UniProt A0A498I0D3).
T1 sequence (A0A498I0D3 59-236): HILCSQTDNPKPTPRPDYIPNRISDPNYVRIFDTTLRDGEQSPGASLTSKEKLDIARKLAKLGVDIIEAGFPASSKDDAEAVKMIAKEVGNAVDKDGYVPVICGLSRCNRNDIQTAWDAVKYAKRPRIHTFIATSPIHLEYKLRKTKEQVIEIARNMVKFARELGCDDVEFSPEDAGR
T1 sequence (A0A498I0D3 250-642): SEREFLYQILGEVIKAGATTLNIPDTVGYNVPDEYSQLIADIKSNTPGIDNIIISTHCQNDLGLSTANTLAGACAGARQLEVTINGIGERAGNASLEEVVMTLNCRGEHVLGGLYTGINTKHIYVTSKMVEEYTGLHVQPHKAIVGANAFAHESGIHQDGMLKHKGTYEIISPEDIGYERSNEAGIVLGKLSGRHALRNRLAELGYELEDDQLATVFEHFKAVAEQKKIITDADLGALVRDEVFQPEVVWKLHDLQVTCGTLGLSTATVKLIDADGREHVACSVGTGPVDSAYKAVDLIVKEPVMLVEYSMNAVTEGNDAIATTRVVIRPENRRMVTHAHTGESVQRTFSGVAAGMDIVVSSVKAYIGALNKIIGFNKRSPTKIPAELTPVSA
In words: DTNB endpoint assay, feedback inhibition. The class given is biochemical. The following applies: 10 mM α-ketoisovalerate; threonine range 0 to 10 mM.

Assay [2] has as its target T2, MdIPMS2 (Malus domestica, UniProt A0A498KQL4).
T2 sequence (A0A498KQL4 64-634): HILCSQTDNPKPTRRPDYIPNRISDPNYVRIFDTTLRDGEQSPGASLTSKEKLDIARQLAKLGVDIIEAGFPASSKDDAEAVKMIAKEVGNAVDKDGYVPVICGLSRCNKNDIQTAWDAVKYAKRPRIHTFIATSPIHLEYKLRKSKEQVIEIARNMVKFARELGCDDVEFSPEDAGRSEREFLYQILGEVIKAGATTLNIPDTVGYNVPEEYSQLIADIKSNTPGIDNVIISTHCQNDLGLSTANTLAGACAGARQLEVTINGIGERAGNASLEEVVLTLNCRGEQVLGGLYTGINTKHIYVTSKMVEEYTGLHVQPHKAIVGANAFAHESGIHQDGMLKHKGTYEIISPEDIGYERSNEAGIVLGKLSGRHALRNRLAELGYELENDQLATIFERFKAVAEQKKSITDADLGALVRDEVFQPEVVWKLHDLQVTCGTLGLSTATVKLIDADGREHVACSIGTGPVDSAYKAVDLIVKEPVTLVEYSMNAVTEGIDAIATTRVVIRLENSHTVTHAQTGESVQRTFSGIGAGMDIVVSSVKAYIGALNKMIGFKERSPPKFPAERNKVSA
The experiment in a line: DTNB endpoint assay, feedback inhibition. The assay is classed as biochemical. The following applies: 10 mM α-ketoisovalerate; threonine range 0 to 10 mM.

Another assay concerns MdCMS_1. In words: DTNB endpoint assay, Lineweaver-Burk. The class given is biochemical, Malus domestica. The following applies: read-out: Km ± SE. The gist of the method:
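Recombinant apple enzyme expressed in E. coli BL21 (ORF with or without putative chloroplast transit peptide) and purified. Activity measured by DTNB (Ellman's reagent) endpoint assay. Acetyl-CoA was varied with pyruvate held saturating at 10 mM. Absorbance was corrected against an identical mixture lacking α-ketoacid. Km was obtained by regression of Lineweaver–Burk plots, with two to three replications per regression.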

Assay [3] deals with T2, MdIPMS2. The experiment in a line: DTNB endpoint assay, feedback inhibition. The assay is classed as biochemical. Conditions: read-out: % inhibition at 0.05 mM.
Assay [4] concerns the target T1, MdIPMS1. In words: DTNB endpoint assay, feedback inhibition. The class given is biochemical. The following applies: read-out: % inhibition at 0.05 mM.

As for `C[C@@H](O)[C@H](N)C(=O)O` [threonine], the “% inhibition” value at MdIPMS1 [1] and at MdIPMS2 [2] was “both MdIPMS proteins were inhibited by elevated levels of threonine” each time.

As to `CC(=O)C(=O)O` [Pyruvate], in the assay with MdCMS_1 (co-substrate acetyl-CoA), the Km came out at 2450 µM.

For the compound `CC(=O)SCCNC(=O)CCNC(=O)[C@H](O)C(C)(C)COP(=O)(O)OP(=O)(O)OC[C@H]1O[C@@H](n2cnc3c(N)ncnc32)[C@H](O)[C@@H]1OP(=O)(O)O` [Acetyl-CoA], in the assay with MdCMS_1 (saturating (10 mM) pyruvate), the Michaelis constant (Km) is 6.6 ± 0.9 µM.

`CCC(=O)C(=O)O` [α-Ketobutyrate]: in the assay on MdCMS_1 (co-substrate acetyl-CoA), the Km came out at 3560 µM.

With `CC(C)C[C@H](N)C(=O)O` [leucine], the results for the inhibition at 50 µM at MdIPMS2 [3] and on MdIPMS1 [4] were 70% and 40%, respectively.
